Rows were chosen to be rich in hits. Some 4.6% of all compounds tested hit in one or more screens of this group.
GPR7 antagonist: GPR7 receptor antagonists, primary screen, cell-based, fluorescence, single concentration; GPR7-expressing cells, fluorescence antagonist assay; actives 1.1% (n = 290,000); inhibition, % at 4.4 µM; Neuropeptides B/W receptor type 1 (Homo sapiens), P48145; in the data active = inhibition above about 16%, passing the limit was not always enough;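 note: cells stimulated with the agonist NPW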
Target sequence (P48145 whole entry, looked up): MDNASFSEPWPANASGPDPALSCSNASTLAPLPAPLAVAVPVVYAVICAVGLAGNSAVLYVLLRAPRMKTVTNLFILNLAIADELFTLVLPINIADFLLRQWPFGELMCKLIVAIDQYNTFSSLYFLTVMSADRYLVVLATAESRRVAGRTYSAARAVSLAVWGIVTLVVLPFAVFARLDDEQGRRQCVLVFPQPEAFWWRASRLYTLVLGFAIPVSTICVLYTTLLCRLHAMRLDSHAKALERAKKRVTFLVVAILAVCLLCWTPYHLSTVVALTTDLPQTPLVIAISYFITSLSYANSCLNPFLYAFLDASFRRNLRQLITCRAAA
CHO parental Ca: ATP-evoked calcium signal inhibitors, parental CHO, primary screen, counter-screen for OX1R antagonist project, cell-based, fluorescence, Fluo-8 calcium dye; parental CHO-K1, ATP-induced calcium, Fluo-8 fluorescence; inhibition, % at 5.6 µM; actives 0.63% (n = 330,000); AID 463079, 2010;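 active = inhibition above that plate's mean sample inhibition plus 3 SD, cut at about 26% in these data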
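test system = CHO parental line | reagent = ATP stimulus | measured by = intracellular calcium via Fluo-8 no-wash fluorescent dye | control set = ATP and no-ATP DMSO wells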
OX1R antag-1: antagonists of human orexin 1 receptor (OX1R); Orexin/Hypocretin receptor type 1 (Homo sapiens), O43613; OX1R-expressing cells, FRET antagonist read-out; inhibition, % at 6.6 µM; actives 1.8% (n = 330,000); AID 485270, 2010; in the data active = inhibition mostly above about 38%, no sharp cut-off; inactive = mostly below about 40%
TAAR1 antag: human TAAR1 antagonists, primary screen, Fluo-8 calcium fluorescence, CHO RD-HGA16 cells; inhibition, % at 3 µM; actives 1.5% (n = 360,000); antagonist; AID 624466, 2012; Trace amine-associated receptor 1 (Homo sapiens), Q96RJ0;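 active = inhibition above a per-plate cutoff, the mean inhibition of test compounds on that plate plus 3 SD, cut at about 49% in these data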
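Test system – hTAAR1-expressing CHO RD-HGA16 cells, Gα16-coupled · Reagent – β-PEA at EC80 concentration, post-compound challenge · Compound dosing – 3 µM, single point · Timing – 140 s kinetic read after compound, 140 s after agonist · Detection – Fluo-8 intracellular calcium dye fluorescence, real-time kinetic reads · Control set – DMSO and EC80 PEA controls · Repeats – n of 1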
TAAR1 agonist: human TAAR1 agonists, primary screen, Fluo-8 calcium fluorescence, CHO RD-HGA16 cells | Trace amine-associated receptor 1 (Homo sapiens), Q96RJ0 | vehicle wells 0%, saturating PEA agonist 100% | actives 0.99% (n = 360,000) | activation, % at 3 µM | AID 624467, 2012;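 active = activation above the mean activation of all test compounds in the run plus 3 SD, cut at about 38% in these data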
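System: CHO RD-HGA16 cells carrying human TAAR1 plus Gα16; Incubation: 17-24 h seeding, 75 min 37 °C dye, 30 min RT; Measured by: Fluo-8 fluorescence, 5 s baseline then 140 s kinetic read; Control set: DMSO and PEA EC100; Replication: single well for each compound.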
OX1R antag-2: OX1R (HCRTR1) antagonists, primary screen, fluorescence, CHO/OX1R cells, Fluo-8 calcium, orexin A. AID 434989, 2010. Orexin/Hypocretin receptor type 1 (Homo sapiens), O43613. actives 0.43% (n = 330,000). Fluo-8 calcium fluorescence. inhibition, % at 5 µM;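 active = inhibition above its plate's threshold, mean inhibition of all tested compounds on the plate plus 3 SD, cut at about 37% in these data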
GPR7 antag conf: GPR7 receptor antagonists, confirmation, cell-based, fluorescence, single concentration | GPR7-expressing cells, calcium fluorescence antagonist mode | shares compounds with GPR7 antagonist | actives 52% (n = 2,400) | inhibition, % at 4.4 µM; in the data active = inhibition above about 24%;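 note: stimulated with the GPR7 agonist NPW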
MCHR1 antag: MCHR1 antagonists in cells, counter-screen for GPR7 antagonist project, cell-based, fluorescence, human. shares compounds with GPR7 antagonist. MCHR1-expressing cells, fluorescence antagonist assay. inhibition, % at 4.4 µM. actives 62% (n = 2,400); in the data active = inhibition above about 22%
Large screens that a line does not name were inactive (follow-up assays come after a bar, where shown).

COC(=O)c1cn(CCOc2ccc(C)cc2)c2ccccc12	none
Cc1ccc(S(=O)(=O)N2CCN(c3ccc(N4CCOCC4)nn3)CC2)cc1[N+](=O)[O-]	none (no result: GPR7 antagonist)
CCCS(=O)(=O)NC(=O)C1(C)CCN(C(=O)c2ccccc2F)C1 (centres undefined)	none (no result: GPR7 antagonist, CHO parental Ca, OX1R antag-1, OX1R antag-2)
COc1ccc(C=O)cc1COc1ccc([N+](=O)[O-])c(C)c1	GPR7 antagonist 23.4 | GPR7 antag conf 49.3 | MCHR1 antag 44.0
O=S(=O)(c1ccc(Br)s1)N1CCN(c2ccnc3cc(Cl)ccc23)CC1	GPR7 antagonist 27.7 | GPR7 antag conf 36.6 | MCHR1 antag 29.0
CS(=O)(=O)c1ccc(Cl)c(C(=O)Nc2ccc3nc(N4CCOCC4)sc3c2)c1	none (no result: GPR7 antagonist)
C[C@H]1[C@@H](c2ccccc2)Oc2c(Cl)cccc2S(=O)(=O)N1C	none (no result: GPR7 antagonist, CHO parental Ca, OX1R antag-1, OX1R antag-2)
CC(=O)N1CN(C2CCCC2)Cc2c1sc1c2CCCC1	GPR7 antagonist 24 | GPR7 antag conf inactive | MCHR1 antag inactive
O=C(CCC(=O)N1CCSc2ccccc21)Nc1ccc(F)cc1	GPR7 antagonist 31.6 | GPR7 antag conf inactive | MCHR1 antag inactive
Cc1[nH]c2ccccc2c1CC(=O)Nc1ccc(Nc2cccnc2)c(-c2ccc(C(C)(C)C)cc2)c1	none (no result: GPR7 antagonist, CHO parental Ca, OX1R antag-1, OX1R antag-2)
COc1ccc(CCNC(=O)CCCc2ccccc2)cc1	none
COc1ccc(CCNC(=O)N2c3ccccc3Sc3ccccc32)cc1	GPR7 antagonist 42, CHO parental Ca 36 | GPR7 antag conf 45 | MCHR1 antag 77
Oc1ccccc1CNCC12CC3CC(CC(C3)C1)C2	none
CCOC(=O)C1(CCOc2ccccc2)CCN(Cc2ccc(OC)c(O)c2)CC1	none
CCOC(=O)c1nn(-c2ccccc2C)c(=O)c2c(N)scc12	none
COC(=O)C1=C(C)N(Cc2ccccc2C(F)(F)F)C(=NCc2ccc(C(F)(F)F)cc2)NC1c1ccc(C(F)(F)F)cc1 (centres undefined)	none (no result: GPR7 antagonist, CHO parental Ca, OX1R antag-1, OX1R antag-2)
CCN(CC)c1ccc(S(=O)(=O)N2CCOCC2)cc1NC(=O)CNCc1ccccc1	GPR7 antagonist 24 | GPR7 antag conf 31 | MCHR1 antag 29
O=C1CCCCCN1Sc1ccccc1	GPR7 antagonist 26 | GPR7 antag conf 32 | MCHR1 antag 88
CCN1CCN(S(=O)(=O)c2cc(OCC(=O)NC3CCCCC3)c(C)cc2Cl)CC1	none
CSc1nc(N)nc(SCC(=O)Nc2cccc(F)c2)c1C#N	GPR7 antagonist 26, CHO parental Ca 62 | GPR7 antag conf inactive | MCHR1 antag 64
CC(C)CNC(=O)c1cc2nc3c(c(C(F)(F)F)n2n1)CCc1ccccc1-3	GPR7 antagonist 22 | GPR7 antag conf inactive | MCHR1 antag inactive
O=C(N/C(=C\c1cccc([N+](=O)[O-])c1)C(=O)N1CCOCC1)c1ccc([N+](=O)[O-])cc1	GPR7 antagonist 23 | GPR7 antag conf inactive | MCHR1 antag inactive
CC(C)C[C@H]1COc2cccc(N3CCOCC3)c2S(=O)(=O)N1	none (no result: GPR7 antagonist, CHO parental Ca, OX1R antag-1, OX1R antag-2)
O=C(c1ccccc1-c1ccccc1)N1CCN(c2ccccn2)CC1	GPR7 antagonist 26.5 | GPR7 antag conf inactive | MCHR1 antag 23.6
